SMILES strings stand for the structures. Calls of active or inactive are those of the source. No cut-off for these calls is given here. Residues, ends and D or L forms follow the SMILES beside them. *: point of attachment. Cbz = O=C(OCc1ccccc1)*

Data set [1] in a line: Cytotoxicity against primary human blood macrophages after 48 hrs by MTT assay. Type of data set: cell-based. Particulars: macrophage. The method, boiled down: (§1)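 Primary human blood macrophages or MDCK cells were incubated 48 h with DMSO-dissolved compound; viability by MTT assay. DMSO-treated cells served as solvent controls.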
(In general: Tetrazolium dyes change colour on reduction, which living cells bring about.)

The subject of data set [2] is Influenza A virus. As to the kind of experiment: Antiviral activity against Influenza A virus (A/Viet Nam/1203/2004(H5N1)) in MDCK cells assessed as inhibition of viral replication after 48 hrs by hemagglutinination assay. Type of data set: functional, organism-based.
For data set [3], the system named is Influenza A virus. Kind of data set: Antiviral activity against influenza A virus H1N1 A/HK/54/98 in MDCK cells assessed as inhibition of viral replication after 48 hrs by hemagglutinination assay. The class given is functional, organism-based. The method, boiled down:
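H1N1 A/HK/54/98 infected MDCK cells at moi 2 for 30 min, then washed once with PBS. Cells were refed with serum-free medium containing TPCK-trypsin plus compound. Supernatant was collected 48 h post-infection and viral titre was read by hemagglutination assay.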

Another data set relates to MDCK. Kind of data set: Cytotoxicity against MDCK cells after 48 hrs by MTT assay. Type of data set: cell-based, Canis lupus familiaris. Particulars: dog. The method, boiled down:
as §1

Data set [4] concerns Influenza A virus. Kind of data set: Antiviral activity against Influenza A virus (A/Viet Nam/1203/2004(H5N1)) in MDCK cells assessed as inhibition of viral replication at 100 uM after 18 hrs by transmission electron microscopy. The class given is functional, organism-based.
Data set [5] concerns Influenza A virus. As to the kind of experiment: Antiviral activity against influenza A virus H1N1 A/HK/54/98 in MDCK cells assessed as inhibition of viral replication at 100 uM after 18 hrs by transmission electron microscopy. Type of data set: functional, organism-based. The procedure, abridged: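 MDCK cells were infected with H1N1 at moi 2, then treated with compound at 100 µM, with DMSO controls. At 18 h post-infection, cells were fixed in 2.5% glutaraldehyde in 0.1 M cacodylate (pH 7.4), post-fixed in 1% osmium tetroxide, and embedded in epoxy. 100 nm sections were examined by TEM for surface virions.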

Data set [6] has as its system Influenza A virus. Kind of data set: Antiviral activity against Influenza A virus (A/Viet Nam/1203/2004(H5N1)) in MDCK cells assessed as inhibition of virus-induced cytopathic effect after 48 hrs by crystal violet staining. Type of data set: functional, organism-based. On the technique in general: Protection from cytopathic effect is a common read-out in antiviral testing.

The test system of data set [7] is Influenza A virus. Kind of data set: Antiviral activity against influenza A virus H1N1 A/HK/54/98 in MDCK cells assessed as inhibition of virus-induced cytopathic effect after 48 hrs by crystal violet staining. Type of data set: functional, organism-based. The method, boiled down:
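H1N1 A/HK/54/98 infected MDCK cells at moi 2, with compound over a range of concentrations; supernatant taken at 48 h. Serial 2-fold dilutions were adsorbed 1 h onto MDCK cells (2 × 10^4/well), then incubated 4 days in MEM with 1 µg/mL TPCK-trypsin. CPE was read by formaldehyde fixation and crystal violet staining; TCID50 by Reed-Muench. Three independent experiments.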

The next data set has as its system Mus musculus. Kind of data set: Toxicity in mouse assessed as survival up to 400 mg/kg. The class given is organism-based. The arrangement: dose 400 mg/kg. The following applies: in vivo.
For data set [8], the target named is Neuraminidase (Influenza A virus) (UniProt B4URF0). Kind of data set: Inhibition of influenza A virus H1N1 neuraminidase catalytic activity at 100 uM. The procedure, abridged: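 Chemiluminescent NA-Star kit using H1N1 virus (TCID50 2 × 10^7/mL, diluted 5-fold) as enzyme source. Virus was preincubated with compound, in triplicate, 20 min at 37 °C. 1:1000-diluted substrate was then added for 30 min at room temperature, followed by accelerator and an immediate luminescence read.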

In data set [1], `CC[C@H](C)[C@H](NC(=O)[C@H](C)NC(=O)OCc1ccccc1)C(=O)O` (Cbz-Ala-Ile-OH) registered an Activity of 1 µM. Besides, the result with Influenza A virus [2] and in the data set on Influenza A virus [3] was inactive.
Take `Nc1nc(=O)c2cc(CSc3ccc(C(=O)NC(CCC(=O)O)C(=O)O)cc3)ccc2[nH]1` (centres undefined): the outcome with Influenza A virus [2] and with Influenza A virus [3] was inactive.
For the compound `O=C(/C=C/c1ccc(O)c(O)c1)NCC(=O)NC(Cc1ccccc1)C(=O)O` (centres undefined), the Activity in data set [1] was determined as 1.1 µM; with MDCK, 2.2 µM. Moreover, the result in the data set with Influenza A virus [2] and in the data set on Influenza A virus [3] was inactive.
Regarding `O=C(O)c1ccccc1C(=O)Nc1cc2c(cc1Br)-c1ccccc1C2=O`, the Activity in data set [1] came out at 10 µM; in the data set with MDCK, 1.1 µM. Besides, the outcome in the data set on Influenza A virus [2] and in the data set with Influenza A virus [3] was inactive.
On to `Cc1nc(Nc2ccccc2)sc1C(=O)CC(=O)C(=O)NC1C2CC3CC(C2)CC1C3` (centres undefined), for which the Activity in data set [1] was 1.1 µM; in the data set with MDCK it was 1.5 µM. In addition, the result in the data set with Influenza A virus [2] and in the data set with Influenza A virus [3] was inactive.
As for `CCOC(=O)C(O)C(=O)OCc1ccc2ccccc2n1` (centres undefined), the Activity in [1] was 1 µM; in the data set on MDCK, 1.4 µM. Also, the outcome in the data set on Influenza A virus [2] and with Influenza A virus [3] was inactive.
Take `C/C(=C\C(=O)N1c2ccccc2CC1c1c[nH]c2ccccc12)C(=O)O` (centres undefined): the figures for the Activity (in data set [1]; in the data set on MDCK) were 1 µM and 1.2 µM, respectively. Also, the outcome in the data set with Influenza A virus [2] and with Influenza A virus [3] was inactive.
With `O=C(O)CCC(=O)CCC(=O)c1ccc2ccccc2c1`, the Activity worked out at 1.1 µM in [1] and 1 µM with MDCK. Also, the outcome in the data set with Influenza A virus [2] and in the data set with Influenza A virus [3] was inactive.
With `CCOC(=O)C1=C[C@@H](OC(CC)CC)[C@H](NC(C)=O)[C@@H](N)C1`, the result in the data set with Influenza A virus [2], in the data set on Influenza A virus [3], in the data set on Influenza A virus [4] and in the data set with Influenza A virus [5] was Active.
For the compound `Nc1nc(O)c2cc(CSc3ccc(C(=O)NC(CCC(=O)O)C(=O)O)cc3)ccc2n1` (centres undefined), the Activity (in data set [1]; in the data set with MDCK) was 1.1 µM each time.
On to `O=C(O)CCCCCNC(=O)OCc1ccccc1`, for which the Activity came out at 0.9 µM in data set [1] and 1.5 µM in the data set on MDCK. The result in the data set with Influenza A virus [2] and with Influenza A virus [3] was inactive.
For `Cc1nc(N)nc(O)c1CCCNc1ccc(/C=C/C(=O)CCl)cc1`, the Activity in data set [1] was 1.1 µM; with MDCK, 2.2 µM; with Influenza A virus [6], “Dose-dependent effect”; in the data set with Influenza A virus [7], “Dose-dependent effect”; in the data set with Mus musculus, “Non-toxic”. In addition, the outcome (with Influenza A virus [2]; in the data set on Influenza A virus [3]; in the data set with Influenza A virus [4]; in the data set with Influenza A virus [5]; in data set [8]) was Active.
In the case of `C[C@H](NC(=O)OCc1ccccc1)C(=O)N[C@@H](Cc1c[nH]c2ccccc12)C(=O)O` (Cbz-Ala-Trp-OH), in data set [1], the Activity was found to be 0.9 µM. The result in the data set on Influenza A virus [2] and with Influenza A virus [3] was inactive.
Regarding `O=C(O[C@H](C(=O)O)[C@H](OC(=O)c1ccccc1)C(=O)O)c1ccccc1`, the Activity worked out at 1.1 µM in data set [1] and 0.7 µM in the data set with MDCK. For the same compound, the result in the data set on Influenza A virus [2] and in the data set on Influenza A virus [3] was inactive.
On to `O=C(O)CCC(=O)NCC1CCCC(CNC(=O)CCC(=O)O)C1` (centres undefined), for which the Activity in [1] was determined as 0.9 µM; with MDCK it was 1.3 µM. Further, the result with Influenza A virus [2] and in the data set on Influenza A virus [3] was inactive.
As for `Nc1nc(=O)c2cc(NCc3ccc(C(=O)NC(CCC(=O)O)C(=O)O)cc3)ccc2[nH]1` (centres undefined), the Activity in data set [1] stood at 0.9 µM; in the data set with MDCK, 1.2 µM. The outcome in the data set on Influenza A virus [2] and with Influenza A virus [3] was inactive.
In turn, `CNC(=N)Nc1ccc(C(=O)O)cc1.O=S(=O)(O)O` yielded an Activity in data set [1] of 0.7 µM. Moreover, the outcome with Influenza A virus [2] and in the data set with Influenza A virus [3] was inactive.
Consider `Cc1ccccc1OC(=O)Nc1ccc(C(=O)O)c(O)c1`, for which the Activity came out at 0.9 µM in data set [1] and 1.7 µM in the data set with MDCK. For the same compound, the result in the data set on Influenza A virus [2] and in the data set on Influenza A virus [3] was inactive.
Take `CCOC(=O)CNC(=O)CCC(NS(=O)(=O)c1ccc(C)cc1)C(=O)O` (centres undefined): in data set [1], the Activity was 0.8 µM. Further, the outcome in the data set on Influenza A virus [2] and in the data set with Influenza A virus [3] was inactive.
`Cc1cccc(OC(=O)Nc2ccc(C(=O)O)c(O)c2)c1`: the Activity is 1 µM in data set [1] and 2.3 µM with MDCK. Moreover, the outcome with Influenza A virus [2] and with Influenza A virus [3] was inactive.
The compound `O=C(O)C(Cc1ccc(O)cc1)c1ccc(C(Cc2ccc(O)cc2)C(=O)O)cc1` (centres undefined) displayed an Activity in data set [1] of 0.1 µM. For the same compound, the result in the data set on Influenza A virus [2] and in the data set with Influenza A virus [3] was inactive.
In [1], `O=C(Nc1ccn(C2CCC(COC(c3ccccc3)(c3ccccc3)c3ccccc3)O2)c(=O)n1)c1ccccc1` (centres undefined) displayed an Activity of 0.8 µM. In addition, the outcome with Influenza A virus [2] and in the data set with Influenza A virus [3] was inactive.
